Experimental data as given in ChEMBL document CHEMBL4308843, “Identification of ABX-1431, a Selective Inhibitor of Monoacylglycerol Lipase and Clinical Candidate for Treatment of Neurological Disorders” (J Med Chem, 2018).
Active and inactive are the calls of the source. The rule behind the calls is not given here.

Experiments:
[1] = target: T1, Solute carrier family 22 member 2 (Homo sapiens, UniProt O15244); test: Inhibition of OCT2 (unknown origin) at 10 uM; format: ADME
T1 sequence (O15244 whole entry): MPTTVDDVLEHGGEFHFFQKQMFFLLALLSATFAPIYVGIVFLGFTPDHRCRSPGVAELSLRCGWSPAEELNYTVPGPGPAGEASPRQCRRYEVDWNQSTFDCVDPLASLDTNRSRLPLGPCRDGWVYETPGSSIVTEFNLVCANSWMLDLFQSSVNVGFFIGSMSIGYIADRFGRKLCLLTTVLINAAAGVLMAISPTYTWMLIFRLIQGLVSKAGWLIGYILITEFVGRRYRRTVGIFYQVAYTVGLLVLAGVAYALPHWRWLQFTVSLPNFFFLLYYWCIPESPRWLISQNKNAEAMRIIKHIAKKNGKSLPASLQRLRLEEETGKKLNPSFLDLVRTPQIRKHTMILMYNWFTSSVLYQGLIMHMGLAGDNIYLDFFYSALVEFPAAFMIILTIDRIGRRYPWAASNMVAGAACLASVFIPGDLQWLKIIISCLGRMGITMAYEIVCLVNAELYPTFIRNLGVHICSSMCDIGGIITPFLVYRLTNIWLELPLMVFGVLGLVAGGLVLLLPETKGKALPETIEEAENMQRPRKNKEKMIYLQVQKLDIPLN

[2] = Cmax in Sprague-Dawley rat at 5 mg/kg, po by LC-MS analysis; format: ADME, organism-based; parameters: dose 5 mg/kg, route oral; settings: in vivo
Method in brief: (§1)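 Rats (n = 3 per route) were dosed at 1 mg/kg iv (70% PEG400 in HPBCD/saline) or 5 mg/kg po (70% PEG400 in 0.5% CMC/saline), fasted overnight to 4 h post-dose. Jugular-catheter blood (~100 µL) was sampled to 24 h into 400 µL acetonitrile to stop esterases. Samples were quantified by HPLC-MS/MS, with noncompartmental analysis.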

[3] = Cmax in Beagle dog at 1 mg/kg, po by LC-MS analysis; settings: in vivo
[4] = test system: Rattus norvegicus; test: Antinociceptive activity in po dosed Sprague-Dawley rat brain assessed as inhibition of ABHD6 activity measured after 4 hrs post dose in presence of FP-Rh probe by gel-based ABPP assay; format: functional
Method in brief: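 Male Sprague Dawley rats, 6–12 weeks old, given single oral doses (0.03–10 mg/kg) in 0.5% methylcellulose at 5 mL/kg. Brains were taken 4 h post-dose and forebrain sections excised from one hemisphere. Brain proteome was labeled with FP-Rh (1 µM, 30 min) and analyzed by SDS-PAGE with in-gel fluorescence. Band intensity was normalized to vehicle.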

[5] = test system: Mus musculus; test: In vivo inhibition of ABHD6 in ICR mouse brain at 25 mg/kg, po measured at 4 hrs post dose in presence of FP-Rh probe by gel-based ABPP assay; format: functional, organism-based
[6] = target: Cytochrome P450 2C9 (Homo sapiens, UniProt P11712); test: Inhibition of recombinant human CYP2C9; format: ADME
[7] = Half life in Beagle dog at 1 mg/kg, iv by LC-MS analysis; format: ADME, organism-based, Canis lupus familiaris; settings: in vivo
Method in brief: (§2)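 Male beagle dogs (n = 3 per route), 10–12 months old, were dosed at 1 mg/kg iv or po in PEG400/ethanol/PBS (7/2/1), fasted overnight to 2 h post-dose. Peripheral venous blood was sampled to 24 h into K2EDTA and plasma frozen at −80 °C. Plasma was quantified by HPLC-MS/MS, with noncompartmental analysis.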

[8] = target: hERG (KCNH2) (Homo sapiens, UniProt Q12809); test: Inhibition of human ERG
[9] = Volume of distribution at steady state in Sprague-Dawley rat at 1 mg/kg, iv or 5 mg/kg, po by LC-MS analysis; format: ADME, organism-based; settings: in vivo, read-out: Vdss; method in brief: as §1
[10] = Clearance in Beagle dog at 1 mg/kg, iv or 1 mg/kg, po by LC-MS analysis; format: ADME, organism-based, Canis lupus familiaris; settings: in vivo; method in brief: as §2
[11] = target: T2, Monoglyceride lipase (Rattus norvegicus) (UniProt Q8R431); test: Inhibition of MGLL in rat brain membrane homogenates at 0.001 to 10 uM preincubated for 30 mins followed by FP-Rh addition after 30 mins by gel-based ABPP assay; format: cell membranes
T2 sequence (whole entry): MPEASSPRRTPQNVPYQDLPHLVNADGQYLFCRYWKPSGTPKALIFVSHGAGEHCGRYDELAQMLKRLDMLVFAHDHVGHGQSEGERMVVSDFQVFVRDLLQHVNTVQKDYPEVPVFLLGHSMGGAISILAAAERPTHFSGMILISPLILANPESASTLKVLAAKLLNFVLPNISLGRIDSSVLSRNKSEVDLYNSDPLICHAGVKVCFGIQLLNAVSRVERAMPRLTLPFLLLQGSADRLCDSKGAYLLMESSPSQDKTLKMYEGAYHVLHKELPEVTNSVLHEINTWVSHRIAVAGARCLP
Method in brief: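 Brain protein homogenates (1 mg/mL) treated with compound 0.001–10 µM or DMSO, 30 min at 37°C, then 1 µM FP-Rh (MGLL) or HT-01 (ABHD6), 30 min at 25°C.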

[12] = test system: Mus musculus; test: In vivo inhibition of CES1c in po dosed ICR mouse brain measured 4 hrs post dose in presence of FP-Rh probe by gel-based ABPP assay; format: functional
Method in brief: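 Male ICR mice, 6–12 weeks old, given single oral doses (0.5–32 mg/kg, n = 3) in PEG400:ethanol:PBS (7/2/1 v/v/v) at 5 mL/kg. Brains were removed 4 h later and one hemisphere processed for gel-based ABPP. Proteome was labeled with FP-Rh (1 µM, 30 min) and read by in-gel fluorescence relative to vehicle.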

[13] = Tmax in Beagle dog at 1 mg/kg, iv or 1 mg/kg, po by LC-MS analysis; format: ADME, organism-based, Canis lupus familiaris; settings: in vivo; method in brief: as §2
[14] = Oral bioavailability in Sprague-Dawley rat at 5 mg/kg by LC-MS analysis; format: ADME, organism-based; settings: in vivo; method in brief: as §1
[15] = target: T3, Monoglyceride lipase (Mus musculus) (UniProt O35678); test: Inhibition of MGLL in mouse brain membrane homogenates at 0.001 to 10 uM preincubated for 30 mins followed by FP-Rh addition after 30 mins by gel-based ABPP assay; format: cell membranes
T3 sequence (whole entry): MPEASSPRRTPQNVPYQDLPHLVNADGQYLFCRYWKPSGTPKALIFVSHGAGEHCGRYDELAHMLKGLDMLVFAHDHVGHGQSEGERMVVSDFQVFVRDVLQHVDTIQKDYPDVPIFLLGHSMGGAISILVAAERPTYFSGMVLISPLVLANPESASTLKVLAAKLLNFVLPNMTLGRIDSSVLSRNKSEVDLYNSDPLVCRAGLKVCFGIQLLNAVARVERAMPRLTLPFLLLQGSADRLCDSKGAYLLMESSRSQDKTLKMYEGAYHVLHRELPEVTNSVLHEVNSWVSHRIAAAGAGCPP
Method in brief: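 Brain membrane homogenates (1 mg/mL protein) were preincubated with 0.001-10 µM inhibitor or DMSO for 30 min at 37°C, then labelled with 1 µM FP-Rh for 30 min at 25°C. Reactions were quenched in SDS-PAGE loading buffer, run on 10% gels and scanned in-gel. MGLL band intensities were normalised to DMSO (100%).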

Chain of hERG (KCNH2) (Q12809 whole entry): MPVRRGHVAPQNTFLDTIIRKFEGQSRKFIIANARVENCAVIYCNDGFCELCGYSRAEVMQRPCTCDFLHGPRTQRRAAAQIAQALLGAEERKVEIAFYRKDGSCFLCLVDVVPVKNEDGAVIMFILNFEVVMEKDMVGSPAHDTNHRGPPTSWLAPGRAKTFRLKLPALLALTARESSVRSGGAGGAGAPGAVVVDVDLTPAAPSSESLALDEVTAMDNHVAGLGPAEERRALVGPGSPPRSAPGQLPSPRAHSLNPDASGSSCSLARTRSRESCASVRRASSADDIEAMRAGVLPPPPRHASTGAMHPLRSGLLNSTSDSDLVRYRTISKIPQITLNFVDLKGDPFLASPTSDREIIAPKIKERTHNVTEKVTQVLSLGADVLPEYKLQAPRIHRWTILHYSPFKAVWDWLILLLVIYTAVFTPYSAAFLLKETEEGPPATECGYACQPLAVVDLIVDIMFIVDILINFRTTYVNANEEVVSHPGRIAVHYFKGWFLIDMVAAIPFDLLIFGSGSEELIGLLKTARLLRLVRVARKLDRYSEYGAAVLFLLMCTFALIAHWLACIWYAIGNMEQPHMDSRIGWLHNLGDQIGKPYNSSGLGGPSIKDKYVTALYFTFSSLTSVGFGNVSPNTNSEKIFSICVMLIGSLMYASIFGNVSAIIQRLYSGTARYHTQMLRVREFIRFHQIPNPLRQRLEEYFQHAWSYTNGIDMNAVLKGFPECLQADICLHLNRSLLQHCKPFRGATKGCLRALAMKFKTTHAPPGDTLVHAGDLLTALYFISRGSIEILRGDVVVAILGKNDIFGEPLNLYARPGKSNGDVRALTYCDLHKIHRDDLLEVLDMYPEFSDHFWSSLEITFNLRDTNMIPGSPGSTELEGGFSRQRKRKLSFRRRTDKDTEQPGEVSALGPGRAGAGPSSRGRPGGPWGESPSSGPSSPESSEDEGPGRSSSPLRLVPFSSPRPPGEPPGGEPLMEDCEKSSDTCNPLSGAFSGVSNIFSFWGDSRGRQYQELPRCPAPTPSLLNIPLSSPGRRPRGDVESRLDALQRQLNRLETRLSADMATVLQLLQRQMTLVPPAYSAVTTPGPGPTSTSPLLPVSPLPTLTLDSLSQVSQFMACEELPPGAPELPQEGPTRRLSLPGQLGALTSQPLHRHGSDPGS
Chain of Cytochrome P450 2C9 (P11712 whole entry): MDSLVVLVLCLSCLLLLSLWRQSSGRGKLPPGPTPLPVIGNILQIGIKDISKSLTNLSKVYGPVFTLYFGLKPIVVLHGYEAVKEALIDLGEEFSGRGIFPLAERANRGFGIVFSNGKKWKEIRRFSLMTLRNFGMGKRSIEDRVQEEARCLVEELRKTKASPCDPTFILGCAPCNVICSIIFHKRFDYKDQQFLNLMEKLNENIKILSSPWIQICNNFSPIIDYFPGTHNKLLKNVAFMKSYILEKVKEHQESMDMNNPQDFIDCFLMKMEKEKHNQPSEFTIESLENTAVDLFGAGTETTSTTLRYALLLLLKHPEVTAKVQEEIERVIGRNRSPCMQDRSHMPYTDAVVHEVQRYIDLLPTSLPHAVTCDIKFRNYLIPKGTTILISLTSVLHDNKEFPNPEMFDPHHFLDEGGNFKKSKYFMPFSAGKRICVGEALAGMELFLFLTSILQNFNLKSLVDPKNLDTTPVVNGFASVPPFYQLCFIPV

Question: With `O=C(OC(C(F)(F)F)C(F)(F)F)N1CCN(Cc2ccc(C(F)(F)F)cc2N2CCCC2)CC1` [ELCUBRAGISTAT] as the molecule, how does the “inhibition (INH)” value [1] read?
Answer: Not Active

Question: And the Cmax [2]?
Answer: 688 nM

Question: What about the Cmax [3] of the same molecule?
Answer: 777 nM

Question: What about the ED50 [4] of the same molecule?
Answer: 2.9 mg/kg

Question: What about the inhibition [5] of the same molecule?
Answer: Active

Question: What about the IC50 [6] of the same molecule?
Answer: > 50 µM

Question: And the half-life [7]?
Answer: 6.1 h

Question: And the IC20 [8]?
Answer: 7 µM

Question: And the Vd [9]?
Answer: 3.2 L/kg

Question: What about the clearance [10] of the same molecule?
Answer: 6.3 mL/min/kg

Question: And the inhibition [11]?
Answer: Active

Question: And the ED50 [12]?
Answer: 32 mg/kg

Question: And the Tmax [13]?
Answer: 1 h

Question: What about the bioavailability [14] of the same molecule?
Answer: 64%

Question: And the inhibition [15]?
Answer: Active
